Drawing on ChEMBL document CHEMBL1130239, “Synthesis and evaluation of (S)-4-(3-(2'-[11C]isopropylamino)-2-hydroxypropoxy) -2H-benzimidazol -2-one ((S)-[11C]CGP 12388) and (S)-4-(3-((1'-[18F]-fluoroisopropyl)amino)-2-hydroxypropoxy) -2H- benzimidazol-2-one ((S)-[18F]fluoro-CGP 12388) for visualization of beta-adrenoceptors with positron …” (J Med Chem, 1997), this text covers logP and DAR for two molecules.

Data set [1] is described as follows: Partition coefficient (logP). The format is physicochemical. The conditions noted are these: octanol/water. Summed up:
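50-100 μCi of tracer in 0.1 M phosphate buffer pH 7.4 (5 mL) plus n-octanol (5 mL). Shaken vigorously for 30 min at 37 °C, five mixtures. 100 μL of each layer gamma-counted. log P from the octanol/water count ratio, n = 5. A calculated value was also obtained with Pallas 1.2.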

Data set [2] is filed under the species Rattus norvegicus. As to the kind of experiment: Biodistribution of [11C]-CGP- 12388 (10 minutes post injection) in heart of male wistar rats. The format is ADME, organism-based. The settings on record: in vivo. The gist of the method: (§1)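 Male Wistar rats (200 ± 20 g) under pentobarbital anesthesia (60 mg/kg ip) got iv saline (controls, n = 4) or 500 μg (±)-propranolol (blocking, n = 4) <1 min before the tracer. Tracer dose was 1 MBq (30 pmol) in 0.3 mL. Rats were killed by heart extirpation at 10 min and tissues counted. Plasma was spun 3 min at 1000g. Uptake is given as DAR, mean ± SD.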

Data set [3] is filed under the species Rattus norvegicus. In words: Biodistribution of [11C]-CGP- 12388 (10 minutes post injection) in lung of male wistar rats. Format: ADME, organism-based. The conditions noted are these: in vivo. Summed up: as §1
The species entered for data set [4] is Rattus norvegicus. As to the kind of experiment: Biodistribution of [11C]-CGP- 12388 (10 minutes post injection) in liver of male wistar rats. The conditions noted are these: in vivo. The format is ADME, organism-based. Summed up: as §1
For data set [5], the species on record is Rattus norvegicus. As to the kind of experiment: Biodistribution of [11C]-CGP- 12388 (60 minutes post injection) in plasma of male wistar rats. The settings on record: in vivo, 1 h. Format: ADME, organism-based. Summed up:
(§2)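 Wistar males (200 ± 20 g) were given pentobarbital 60 mg/kg ip, plus 15-20 mg/kg if needed before dissection. Saline controls (n = 6) or 500 μg (±)-propranolol iv blocking rats (n = 4) were pretreated <1 min before 1 MBq (30 pmol) tracer in 0.3 mL. Sacrifice and dissection were at 60 min. DAR = (cpm/g tissue)/(injected cpm/g body weight); mean ± SD.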

Data set [6] is filed under the species Rattus norvegicus. As to the kind of experiment: Biodistribution of [11C]-CGP- 12388 (10 minutes post injection) in plasma of male wistar rats. The conditions noted are these: in vivo. Format: ADME, organism-based. Summed up:
as §1

The species named for data set [7] is Rattus norvegicus. As to the kind of experiment: Biodistribution of [11C]-CGP- 12388 (60 minutes post injection) in intestine bone of male wistar rats. The settings on record: in vivo, 1 h, in the assay text read “intestine” for “intestine bone”. Format: ADME, organism-based. Summed up: as §2
The species entered for data set [8] is Rattus norvegicus. As to the kind of experiment: Biodistribution of [11C]-CGP- 12388 (10 minutes post injection) in trachea of male wistar rats. Format: ADME, organism-based. The settings on record: in vivo. The gist of the method: as §1
For data set [9], the species on record is Rattus norvegicus. In words: Biodistribution of [11C]-CGP- 12388 (60 minutes post injection) in bone of male wistar rats. The settings on record: in vivo, 1 h. Format: ADME, organism-based, Bone element. The gist of the method:
as §2

Data set [10] is filed under the species Rattus norvegicus. In words: Biodistribution of [11C]-CGP- 12388 (60 minutes post injection) in fat of male wistar rats. The conditions noted are these: in vivo, 1 h. Format: ADME, organism-based, Adipose tissue. The gist of the method:
as §2

For data set [11], the species on record is Rattus norvegicus. In words: Biodistribution of [11C]-CGP- 12388 (60 minutes post injection) in cortex of male wistar rats. The format is ADME, organism-based. The conditions noted are these: in vivo, 1 h. Summed up: as §2
Data set [12] is filed under the species Rattus norvegicus. As to the kind of experiment: Biodistribution of [11C]-CGP- 12388 (10 minutes post injection) in red blood cells of male wistar rats. Format: ADME, organism-based. The conditions noted are these: in vivo. The gist of the method: as §1
Data set [13] is filed under the species Rattus norvegicus. As to the kind of experiment: Biodistribution of [11C]-CGP- 12388 (10 minutes post injection) in bone of male wistar rats. Format: ADME, organism-based, Bone element. The settings on record: in vivo. Summed up:
as §1

The species entered for data set [14] is Rattus norvegicus. As to the kind of experiment: Biodistribution of [11C]-CGP- 12388 (10 minutes post injection) in intestine of male wistar rats. Format: ADME, organism-based. The settings on record: in vivo. Summed up: as §1
The species entered for data set [15] is Rattus norvegicus. In words: Biodistribution of [11C]-CGP- 12388 (10 minutes post injection) in muscle of male wistar rats. The conditions noted are these: in vivo. Format: ADME, organism-based, Muscle tissue. The gist of the method: as §1
The species named for data set [16] is Rattus norvegicus. In words: Biodistribution of [11C]-CGP- 12388 (60 minutes post injection) in spleen of male wistar rats. The format is ADME, organism-based. The conditions noted are these: in vivo, 1 h. Summed up:
as §2

Data set [17] is filed under the species Rattus norvegicus. In words: Biodistribution of [11C]-CGP- 12388 (60 minutes post injection) in trachea of male wistar rats. Format: ADME, organism-based. The conditions noted are these: in vivo, 1 h. The gist of the method:
as §2

For data set [18], the species on record is Rattus norvegicus. In words: Biodistribution of [11C]-CGP- 12388 (60 minutes post injection) in lung of male wistar rats. The format is ADME, organism-based. The settings on record: in vivo, 1 h. Summed up: as §2
For data set [19], the species on record is Rattus norvegicus. As to the kind of experiment: Biodistribution of [11C]-CGP- 12388 (10 minutes post injection) in fat of male wistar rats. Format: ADME, organism-based, Adipose tissue. The conditions noted are these: in vivo. Summed up:
as §1

For data set [20], the species on record is Rattus norvegicus. In words: Biodistribution of [11C]-CGP- 12388 (60 minutes post injection) in kidney of male wistar rats. The settings on record: in vivo, 1 h. Format: ADME, organism-based. Summed up: as §2
The species named for data set [21] is Rattus norvegicus. In words: Biodistribution of [11C]-CGP- 12388 (10 minutes post injection) in cortex of male wistar rats. Format: ADME, organism-based. The conditions noted are these: in vivo. Summed up: as §1
The species entered for data set [22] is Rattus norvegicus. As to the kind of experiment: Biodistribution of [11C]-CGP- 12388 (10 minutes post injection) in cerebellum of male wistar rats. The settings on record: in vivo. Format: ADME, organism-based. Summed up:
as §1

For data set [23], the species on record is Rattus norvegicus. In words: Biodistribution of [11C]-CGP- 12388 (10 minutes post injection) in spleen of male wistar rats. Format: ADME, organism-based. The settings on record: in vivo. The gist of the method:
as §1

For data set [24], the species on record is Rattus norvegicus. As to the kind of experiment: Biodistribution of [11C]-CGP- 12388 (60 minutes post injection) in liver of male wistar rats. The settings on record: in vivo, 1 h. Format: ADME, organism-based. The gist of the method:
as §2

The species entered for data set [25] is Rattus norvegicus. In words: Biodistribution of [11C]-CGP- 12388 (60 minutes post injection) in red blood cells of male wistar rats. The format is ADME, organism-based. The settings on record: in vivo, 1 h. Summed up:
as §2

The species named for data set [26] is Rattus norvegicus. As to the kind of experiment: Biodistribution of [11C]-CGP- 12388 (60 minutes post injection) in cerebellum of male wistar rats. The format is ADME, organism-based. The conditions noted are these: in vivo, 1 h. Summed up: as §2
The species named for data set [27] is Rattus norvegicus. In words: Biodistribution of [11C]-CGP- 12388 (10 minutes post injection) in kidney of male wistar rats. The format is ADME, organism-based. The conditions noted are these: in vivo. Summed up: as §1
The species entered for data set [28] is Rattus norvegicus. As to the kind of experiment: Biodistribution of [11C]-CGP- 12388 (60 minutes post injection) in heart of male wistar rats. Format: ADME, organism-based. The conditions noted are these: in vivo, 1 h. The gist of the method:
as §2

The species named for data set [29] is Rattus norvegicus. In words: Biodistribution of [11C]-CGP- 12388 (60 minutes post injection) in muscle of male wistar rats. The settings on record: in vivo, 1 h. Format: ADME, organism-based, Muscle tissue. Summed up:
as §2

Molecules are shown by their SMILES.

In the case of `[3H]c1cc([3H])c2c(c1OCC(O)CNC(C)(C)C)=NC(=O)N=2` (configuration not stated), the lipophilicity (logP) (in general, a log measure of how a compound divides between an organic and an aqueous phase) in data set [1] is -0.5. The DAR turned out to be 0.94 in the data set filed under Rattus norvegicus [2] and 2.3 in the data set listed under Rattus norvegicus [3].
On to `C[11CH](C)NC[C@H](O)COc1cccc2[nH]c(O)nc12`, for which the DAR in the data set listed under Rattus norvegicus [4] was 1.65; in the data set filed under Rattus norvegicus [5], 0.4; in the data set filed under Rattus norvegicus [6] it was 0.5; in the data set filed under Rattus norvegicus [7] it was 1.14; in the data set listed under Rattus norvegicus [8], 0.7; in the data set filed under Rattus norvegicus [9] it was 0.23. For the same molecule, the DAR in the data set listed under Rattus norvegicus [10] amounted to 0.26; in the data set filed under Rattus norvegicus [11], 0.25; in the data set filed under Rattus norvegicus [12] it was 0.7; in the data set listed under Rattus norvegicus [13] it was 0.2; in the data set listed under Rattus norvegicus [2], 0.72; in the data set filed under Rattus norvegicus [14], 0.55. Further, the DAR was found to be 0.23 in the data set filed under Rattus norvegicus [15]; 0.49 in the data set listed under Rattus norvegicus [16]; 0.86 in the data set listed under Rattus norvegicus [17]; 0.88 in the data set listed under Rattus norvegicus [18]; 0.16 in the data set filed under Rattus norvegicus [19]; 1.26 in the data set filed under Rattus norvegicus [3]. Moreover, the DAR in the data set listed under Rattus norvegicus [20] is reported as 0.94; in the data set listed under Rattus norvegicus [21], 0.07; in the data set listed under Rattus norvegicus [22], 0.09; in the data set listed under Rattus norvegicus [23] it was 0.78; in the data set filed under Rattus norvegicus [24], 0.68; in the data set listed under Rattus norvegicus [25], 0.49. In addition, the DAR was found to be 0.26 in the data set listed under Rattus norvegicus [26], 2.44 in the data set listed under Rattus norvegicus [27], 0.76 in the data set listed under Rattus norvegicus [28] and 0.36 in the data set listed under Rattus norvegicus [29]. In [1], this molecule displayed a lipophilicity (logP) of -0.64.
